Experimental data as given in ChEMBL document CHEMBL1126289, “Analogues of the muscarinic agent 2'-methylspiro[1-azabicyclo[2.2.2]octane-3,4'-[1,3]dioxolane]: synthesis and pharmacology” (J Med Chem, 1992).

Tests used:
[1] = species: Cavia porcellus; assay: In vitro agonistic activity on isolated guinea pig ileum; type: functional
Summary of the method: (§1)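 Longitudinal ileal muscle strips from male guinea pig were held in Krebs-Henseleit (pH 7.4, carbogen) at 37 °C under about 5 mN tension and recorded isometrically. Single agonist concentrations were added, with washout and rest between each. EC50 was read graphically. Emax was expressed as percent of the carbachol maximum. Low-efficacy agents were estimated from pooled curves of at least two experiments.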

[2] = species: Cavia porcellus; assay: In vitro antagonistic activity on isolated guinea pig urinary bladder; type: functional
Summary of the method: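 Bladder smooth-muscle strips from male guinea pigs (~300 g) in Krebs-Henseleit, pH 7.4, carbogen-gassed, 37 °C, ~5 mN resting tension, stabilized ≥45 min; isometric tension recorded. A control cumulative carbachol curve was run, then washout and ≥15 min rest. A fixed test-compound concentration was incubated 60 min before a second carbachol curve. Carbachol EC50s were read graphically and dose ratios calculated to give KB; 2–8 experiments.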

[3] = species: Cavia porcellus; assay: Maximum response relative to that elicited by carbachol in guinea pig ileum was determined; type: functional; summary of the method: as §1
[4] = target: T1, Muscarinic acetylcholine receptor M3 (Cavia porcellus, UniProt Q8VH26); assay: Compound was evaluated for its binding affinity against muscarinic acetylcholine receptor M3 in guinea pig parotid gland using (-)-[3H]-QNB as radioligand; type: tissue-based
T1 sequence (Q8VH26 whole entry): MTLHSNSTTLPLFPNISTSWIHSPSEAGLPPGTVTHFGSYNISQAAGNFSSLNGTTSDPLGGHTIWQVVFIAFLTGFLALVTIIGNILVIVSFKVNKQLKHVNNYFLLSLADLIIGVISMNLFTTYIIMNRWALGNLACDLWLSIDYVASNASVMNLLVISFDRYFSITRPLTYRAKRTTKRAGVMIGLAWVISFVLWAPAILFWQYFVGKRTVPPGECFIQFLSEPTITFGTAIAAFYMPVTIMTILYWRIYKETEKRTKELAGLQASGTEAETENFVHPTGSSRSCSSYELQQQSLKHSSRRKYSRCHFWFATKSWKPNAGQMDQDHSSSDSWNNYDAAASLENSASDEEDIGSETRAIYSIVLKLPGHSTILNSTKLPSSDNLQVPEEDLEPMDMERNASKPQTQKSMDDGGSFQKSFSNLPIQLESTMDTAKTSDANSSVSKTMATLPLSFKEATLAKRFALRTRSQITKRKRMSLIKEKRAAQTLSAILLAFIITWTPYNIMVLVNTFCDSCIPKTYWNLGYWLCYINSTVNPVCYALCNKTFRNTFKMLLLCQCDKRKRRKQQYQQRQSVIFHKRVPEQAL
Summary of the method: (§2)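 Male guinea pig parotid gland homogenate was prepared in 50 mM Na/K phosphate pH 7.4 with 1 mM PMSF (protein ≤0.3 mg/mL). Triplicates were incubated with 2 nM (final) (−)-[3H]QNB at 25 °C for 210 min, with nonspecific binding defined by 10 µM atropine. Samples were separated by centrifugation and counted by scintillation. Ki came from graphical IC50 corrected by the Jacobs method, from 2–3 experiments.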

[5] = target: T1, Muscarinic acetylcholine receptor M3; assay: Compound was evaluated for its binding affinity against muscarinic acetylcholine receptor M3 n guinea pig parotid gland using (-)-[3H]-QNB as radioligand; type: tissue-based; summary of the method: as §2
[6] = target: T1, Muscarinic acetylcholine receptor M3; assay: Compound was evaluated for its binding affinity against Muscarinic acetylcholine receptor M3 in guinea pig parotid gland using (-)-[3H]-QNB as radioligand; type: tissue-based; summary of the method: as §2

| SMILES | EC50 [1] | Kb [2] | Emax [3] | Ki [4] | EC50 [2] | Ki [5] | Ki [6] |
| --- | --- | --- | --- | --- | --- | --- | --- |
| C[C@H]1CC[C@@]2(CN3CCC2CC3)O1 | 12 µM | 93 µM | 29% | 35 µM |  |  |  |
| C[N+](C)(C)CCOC(N)=O [CARBACHOL] | 0.17 µM |  | 100% |  | 1.7 µM |  |  |
| C[C@H]1OC[C@@]2(CN3CCC2CC3)O1 | 6 µM | 4.8 µM | 91% | 15 µM |  |  |  |
| CC1(C)OCC2(CN3CCC2CC3)O1 (stereo not given) | 22 µM | 41 µM | 14% |  |  | 39 µM |  |
| C[C@@H]1CC[C@@]2(CN3CCC2CC3)O1 | 30 µM | 90 µM | 20% |  |  |  | 78 µM |
| C1OCC2(CN3CCC2CC3)O1 (stereo not given) | 100 µM | 122 µM | 45% | 86 µM |  |  |  |
| C[C@@H]1OC[C@@]2(CN3CCC2CC3)O1 | 17 µM | 13 µM | 24% | 25 µM |  |  |  |
| C[C@@H]1C[C@@]2(CO1)CN1CCC2CC1 | 12 µM | 19 µM | 7% | 33 µM |  |  |  |
| C[C@H]1C[C@@]2(CO1)CN1CCC2CC1 | 150 µM | 30 µM | 25% |  |  |  | 26 µM |
